Most compounds without a hit are left out; they make up all but 2.6% or so of the library.
IMP-1 inhibitor = blocks Pseudomonas aeruginosa IMP-1 metallo-beta-lactamase; purified IMP-1, nitrocefin hydrolysis, epi-absorbance fluorescence; inhibition, % at 5.6 µM; 290,000 compounds, 0.45% hits; AID 1556;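 active = inhibition above the mean plus 3 SD of all compounds in the same screening run, cut at about 4.5% in these data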;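 note: 0% = IMP-1 with DMSO and 100% = DMSO wells lacking enzyme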
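System: purified IMP-1 / Input: IMP-1 dispensed at 0.2 nM / Medium: 50 mM HEPES pH 7.1, 50 µM ZnSO4, 0.05% Brij 35 / Timing: 15 min enzyme–compound preincubation, then 25 min nitrocefin reaction, 25 °C / Technique: plate fluorescence quenching by hydrolysis product, ex 480/em 530 nm / Repeats: singlicate testing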
Calb FLC = C. albicans growth modulation with fluconazole. C. albicans CaCi-2 + fluconazole, Alamar Blue growth, 48 h. AID 1979. 300,000 compounds, 0.57% hits. growth inhibition, % (test concentration not listed);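 active = growth inhibition above about 58% in most replicates, limit read from the data, passing the limit was not always enough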;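 note: all wells also contain fluconazole at 8 µg/ml as a sub-toxic cotreatment; 0% = median of DMSO wells and 100% = median of geldanamycin control wells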
ASAP1 GAP inh = inhibitors of human ASAP1 ArfGAP activity | Q9ULH1 | ASAP1-stimulated ARF1 GTP hydrolysis, GDP FP detection | AID 624377 | inhibition, % at 16.5 µM | 360,000 compounds, 0.19% hits; in the data active = inhibition above about 25%;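 note: 0% = vehicle with enzyme and substrate and 100% = no enzyme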
Target sequence (Q9ULH1 325-724 limits assumed): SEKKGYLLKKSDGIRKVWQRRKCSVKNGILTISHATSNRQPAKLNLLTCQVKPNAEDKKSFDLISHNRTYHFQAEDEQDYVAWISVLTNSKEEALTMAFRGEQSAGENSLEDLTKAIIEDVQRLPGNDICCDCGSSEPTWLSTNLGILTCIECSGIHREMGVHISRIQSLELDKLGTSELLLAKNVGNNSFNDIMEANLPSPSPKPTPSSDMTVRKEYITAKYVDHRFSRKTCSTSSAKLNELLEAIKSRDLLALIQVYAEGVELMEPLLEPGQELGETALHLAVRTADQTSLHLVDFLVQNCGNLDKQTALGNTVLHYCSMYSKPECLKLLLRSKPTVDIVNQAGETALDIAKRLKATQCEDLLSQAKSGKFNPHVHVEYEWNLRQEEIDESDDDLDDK
VIM-2 inhibitor = inhibitors of Pseudomonas aeruginosa VIM-2 metallo-beta-lactamase; purified VIM-2, nitrocefin hydrolysis, epi-absorbance fluorescence; inhibition, % at 5.6 µM; 290,000 compounds, 0.89% hits;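 active = inhibition above the mean of all tested compounds plus 3 SD, cutoff set per screening run, cut at about 7.5% in these data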;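 note: red hydrolysis product quenches plate fluorescence so inhibitors raise well fluorescence; 0% = enzyme with DMSO and 100% = DMSO without enzyme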
ARFGAP1 inh = inhibits rat ARF GTPase activating protein 1. Q62848. Arfgap1-stimulated ARF1 GTP hydrolysis, GDP FP detection. inhibition, % at 16.5 µM. 360,000 compounds, 0.26% hits. AID 651572;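 active = inhibition above a per-plate limit, mean inhibition of low control wells plus 3 SD, cut at about 25% in these data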;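 note: 0% = DMSO wells with enzyme and 100% = wells lacking Arfgap1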
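system = rat Arfgap1 catalytic domain, aa 1-136 | technique = FP, GDP Alexa 633 tracer displaced from anti-GDP antibody, 620/688 nm | compound = one concentration, 16.5 µM, DMSO 1.26% | medium = HEPES-based buffer, pH 7.5 | timing = compound-enzyme preincubation 20 min, reaction 120 min, detection 60 min, 25 °C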
PHOSPHO1 inh = blocks human PHOSPHO1 phosphatase activity | inhibition, % at 13.3 µM | recombinant PHOSPHO1, absorbance phosphatase assay | 290,000 compounds, 1.1% hits; in the data active = inhibition above about 60%
Target sequence (Q8TCT1 whole entry, looked up): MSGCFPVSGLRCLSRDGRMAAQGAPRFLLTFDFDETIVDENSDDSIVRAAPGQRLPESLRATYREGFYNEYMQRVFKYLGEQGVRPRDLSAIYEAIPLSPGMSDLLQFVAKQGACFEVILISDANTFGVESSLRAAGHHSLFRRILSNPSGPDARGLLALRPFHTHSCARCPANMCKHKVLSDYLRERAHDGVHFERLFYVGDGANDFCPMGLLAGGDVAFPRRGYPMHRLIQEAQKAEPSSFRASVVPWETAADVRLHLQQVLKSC
ASAP1 GAP conf = confirmation of human ASAP1 inhibitors; shares compounds with ASAP1 GAP inh; ASAP1-stimulated Arf1 GTPase, GDP fluorescence polarization; inhibition, % at 16.5 µM; 620 compounds, 37% hits; AID 624431;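 active = mean inhibition over triplicates exceeds the hit threshold derived for the earlier primary screening run, cut at about 25% in these data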
Numbers without * were called inactive; nt = not tested or not shown.

SMILES	IMP-1 inhibitor	Calb FLC	ASAP1 GAP inh	VIM-2 inhibitor	ARFGAP1 inh	PHOSPHO1 inh	ASAP1 GAP conf
N#Cc1[nH]nc2nc[nH]c(=O)c12	nt	nt	3.6	nt	-6.4	nt	nt
CCCCCCCCN1C(=O)[C@@H](CC(=O)N2CCC(c3ccccc3)CC2)C[C@@]2(C(=O)OC)C1=C[C@H](C1CCCC1)O[C@@H]2C	nt	nt	8.5	nt	13.2	nt	nt
Cc1cc([N+](=O)[O-])c(C)cc1-c1ccc(/C=N/NC(=O)c2cccnc2)o1	0.2	5.5	24.7*	-0.9	-2.9	-3.7	21.2
CN(C(=O)CSc1nncn1C)C1CCCN(Cc2ccccc2F)C1 (configuration not stated)	-2.8	2.0	30.6*	1.2	15.4	31.3	1.1
Cc1cc(OCC(=O)Nc2ccc(N3CCCC3)cc2)cc(C)c1Cl	0.9	9.6	24.8*	-0.6	1.4	3.0	7.2
O=C(c1[nH]c(C(F)(F)F)nc1-c1ccccc1)N1CCN(c2ncccn2)CC1	nt	nt	-9.8	nt	-6.9	nt	nt
CNC(=O)COC(=O)/C=C/c1ccco1	-4.2	29.7	27.5*	-0.2	5.2	-3.9	8.6
CCOC(=O)c1c(NC(=O)C2CCCO2)sc(C(N)=O)c1C (configuration not stated)	-3.4	-20.0	-6.1	1.2	4.6	15.9	nt
S=c1nc(-c2ccccc2)[nH]n1-c1ccccc1	-2.3	13.6	-14.5	-3.1	-2.3	50.3	nt
CCOc1ccc(OCC(=O)Nc2ccc(N3CCCCC3)cc2)cc1	0.7	-5.3	-3.3	-1.3	23.4	27.6	nt
COc1ccc(Cl)cc1S(=O)(=O)NCc1cccnc1	-3.2	-0.5	25.6*	-0.2	11.0	-9.1	7.7
CCCCCCCCN1C(=O)[C@@H](CC(=O)N2CCC(c3ccccc3)CC2)C[C@@]2(C(=O)OC)C1=C[C@H](C(C)(C)C)O[C@@H]2C	nt	nt	-5.8	nt	-2.6	nt	nt
Cc1ccc(NC2=C(N3CCOCC3)C(=O)c3ccccc3C2=O)cc1	0.4	38.7	36.2*	5.1	23.8	27.7	1.2
CC(C)=CCn1c2ccc(NC(=O)Nc3cccnc3)cc2c(=O)n1C	nt	nt	24.8*	nt	7.2	nt	6.3
CCOc1ccc2[nH]c(C(=O)N/N=C/c3ccccc3OC)cc2c1	-1.0	1.7	29.8*	-1.6	9.6	35.6	27.7*
COCCCn1cc(CN2CC(N3CCN(CCO)CC3)CS2(=O)=O)nn1 (configuration not stated)	nt	nt	-1.3	nt	-2.3	nt	nt
O=C(O)C1[C@H]2C(=O)N(Cc3cccs3)C[C@]23C=C[C@H]1O3 (some centres not stated)	-2.1	10.2	24.8*	-2.4	-4.2	-15.0	3.5
COc1ccccc1Oc1cc(F)nc(N)n1	-1.3	-15.8	25.8*	0.2	11.4	19.4	1.7
COc1ccc(S(=O)(=O)N2CCc3ccccc32)cc1C(=O)OCC(=O)c1c(N)n(C)c(=O)n(C)c1=O	1.1	2.1	25.8*	2.6	11.2	42.8	3.8
COc1ccc(CN2CCC(n3nccc3NC(=O)C3CC3)CC2)cc1O	-0.9	-0.8	-0.8	-2.6	5.0	27.6	nt
CNc1ncnc2c1ncn2[C@H]1CN(Cc2ccc(-c3ccccc3)cc2)C[C@@H](CO)O1	nt	nt	-8.4	nt	-5.0	nt	nt
O=C(CNC(=O)c1ccc(Cl)cc1Cl)NCCCn1ccnc1	-2.3	-4.9	28.8*	-2.9	5.2	8.6	-3.5
COc1ccc(-c2cc(-c3n[nH]c(=S)n3-c3cccc4ccccc34)[nH]n2)cc1	-0.6	53.7	4.3	-2.5	-6.8	-9.8	nt
Cc1ccccc1NC(=O)CC1SC(=O)N(c2ccccc2)C1=O (configuration not stated)	-1.4	-2.5	-3.5	-2.1	9.9	-61.5	nt
OC[C@@H]1CN(Cc2ccc(-c3ccccc3)cc2)C[C@H](n2cnc3c(Nc4ccccc4)ncnc32)O1	nt	nt	26.0*	nt	11.1	nt	11.6
SMILES	IMP-1 inhibitor	Calb FLC	ASAP1 GAP inh	VIM-2 inhibitor	ARFGAP1 inh	PHOSPHO1 inh	ASAP1 GAP conf
CCOC(=O)c1sc(NC(=O)CNCc2cccnc2)c(C(=O)OCC)c1C	-1.7	32.0	36.9*	2.5	11.5	16.8	0.6
COc1ccc(OCc2cc(C(=O)NC3CCOCC3)no2)c2ccccc12	-0.8	31.4	29.9*	-0.6	0.1	12.1	1.5
COc1ccc(/C=C2\C(=O)NC(=S)N2C(=O)c2ccc(F)cc2)cc1	-0.7	-2.6	24.9*	-3.4	-10.6	-50.1	7.0
O=C(Nc1ccc2oc(=O)ccc2c1)c1ccc(-c2ccc(Cl)cc2)o1	1.4	0.6	48.4*	0.3	6.6	-7.1	68.6*
CCOC(=O)C1(C)CCCN(C(=O)c2ccccc2C(F)(F)F)C1 (configuration not stated)	nt	nt	12.1	nt	-5.2	nt	nt
COc1ccccc1CNc1nc(NCCOc2ccccc2)c2sccc2n1	nt	nt	25.0*	nt	6.7	nt	15.6
COc1ccc(OC)c(-n2nnnc2SCC(=O)Nc2ccc(C(=O)N3CCCCC3)cc2)c1	-1.2	-8.1	3.4	-1.0	6.6	-2.7	nt
COc1ccc(C(=O)Nc2ccc(OCC(F)(F)C(F)F)c(C(F)(F)F)c2)cc1OC	-0.8	-0.1	26.5*	-3.5	-3.1	5.5	26.2*
CCOC(=O)C1=CCN(S(=O)(=O)c2ccc(Br)cc2)C1c1ccc(F)cc1 (configuration not stated)	nt	nt	-13.7	nt	-3.9	nt	nt
O=C(O)CC1(CC(=O)Nc2cc(F)ccc2Cl)CCCCC1	-1.9	-2.0	24.8*	-2.0	15.0	12.1	2.7
Cc1cccc(CN2CCSCCS2(=O)=O)c1	nt	nt	10.6	nt	7.8	nt	nt
O=C(O)c1ccccc1C(=O)NCCc1ccc(Cl)cc1	-2.5	-10.0	-6.3	-3.7	2.5	-18.8	nt
COc1ccc(/C=N/Nc2ccc([N+](=O)[O-])cc2)cc1O	-1.4	-18.6	25.1*	-0.5	22.4	24.1	31.4*
O=C(N/N=C/C(Br)=C/c1ccccc1)c1ccc([N+](=O)[O-])cc1	42.2*	-5.1	48.4*	0.3	4.5	32.4	78.5*
COc1cccc(NC(=O)C2(C)CCN2Cc2ccc(SC)cc2)c1 (configuration not stated)	nt	nt	-4.0	nt	-7.4	nt	nt
Cc1ccccc1N1CCN(C(=O)CN2C(=O)c3ccccc3C2=O)CC1	-3.6	0.8	26.1*	-4.4	-7.8	-8.4	0.5
O=C(CCCN1C(=O)/C(=C/c2ccc(F)cc2)SC1=S)NCCCn1ccnc1	-3.5	-21.4	25.7*	0.7	-3.2	27.3	-4.0
O=C(CSc1n[nH]c(-c2ccccc2)n1)Nc1ccc(N2CCOCC2)cc1	-1.9	-16.2	-11.2	-2.5	-9.2	51.4	nt
O=C(NCC1CCCO1)c1ccc(S(=O)(=O)Nc2ccccc2F)cc1 (configuration not stated)	nt	-0.4	1.4	nt	-15.8	nt	nt
CCNC(=O)c1ccc(CSc2nc3ccccc3s2)cc1	-2.4	0.5	27.1*	-2.4	12.3	19.8	7.6

Screening data deposited in PubChem BioAssay by several laboratories.
